Test [1] deals with T1, Phospholipase A and acyltransferase 5 (Homo sapiens, UniProt Q96KN8).
T1 sequence (Q96KN8 whole entry): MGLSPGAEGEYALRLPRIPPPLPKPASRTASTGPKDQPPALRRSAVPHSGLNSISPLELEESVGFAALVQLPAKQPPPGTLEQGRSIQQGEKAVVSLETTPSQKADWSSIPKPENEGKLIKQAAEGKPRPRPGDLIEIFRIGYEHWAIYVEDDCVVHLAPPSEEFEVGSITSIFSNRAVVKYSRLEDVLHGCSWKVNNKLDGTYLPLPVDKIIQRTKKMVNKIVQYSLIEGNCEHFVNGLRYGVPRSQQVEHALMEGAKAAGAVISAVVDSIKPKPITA
As to the kind of experiment: Inhibition of full-length C-terminal FLAG-tagged human PLAAT5 expressed in HEK293T cell lysate preincubated for 30 mins followed by MB064 addition and measured after 20 mins by SDS-PAGE based ABPP analysis. The essentials:
(§1)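 Dose–response competitive ABPP on cytosol only, from HEK293T overexpressing FLAG-tagged PLAAT. Inhibitor 30 min rt, then MB064 20 min rt. PLAAT2 0.25 μg/μL with 250 nM probe; PLAAT3 0.5 μg/μL with 250 nM; PLAAT4 and PLAAT5 1 μg/μL with 500 nM. Fluorescence normalized to Coomassie. IC50 from curves, reported as pIC50 ± SEM, n = 3.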

Test [2] addresses T2, Phospholipase A and acyltransferase 2 (Homo sapiens, UniProt Q9NWW9).
T2 sequence (Q9NWW9 whole entry): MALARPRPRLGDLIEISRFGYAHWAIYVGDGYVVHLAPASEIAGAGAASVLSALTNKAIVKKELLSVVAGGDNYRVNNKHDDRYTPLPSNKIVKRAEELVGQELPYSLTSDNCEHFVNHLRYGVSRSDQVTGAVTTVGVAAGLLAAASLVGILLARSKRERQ
The test can be described thus: Inhibition of full-length C-terminal FLAG-tagged human PLAAT2 expressed in HEK293T cell lysate preincubated for 30 mins followed by MB064 addition and measured after 20 mins by SDS-PAGE based ABPP analysis. The essentials: as §1

With `O=C(CCc1ccc(Cl)cc1)C(=O)NCCc1ccccc1`, the results for the IC50 in test [1] and in test [2] were 398 nM and 631 nM, respectively.

Regarding `O=C(CCCc1ccccc1)C(=O)NCCc1ccc(Oc2ccc(C(F)(F)F)cn2)cc1`, in test [2], the IC50 (in general, the midpoint of a concentration-inhibition curve) was 158 nM.
